Test results published in PubChem BioAssay.
Calls of active or inactive are those of the source.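 The calls were made as follows, unless noted: active = a full or partial loss of lipid-probe fluorescence in the fish gall bladder, intestine or both, judged by eye; inactive = no fluorescence loss, or compound toxic to the fish.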

How the values were obtained:
[1] = inhibitors of TNFa-induced NFkB p65 translocation, primary screen, imaging, HUVEC, MLSMR starter and 10KST1 sets (AID 438;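 active = inhibition above 20% together with a positive visual image hit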;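 also: compound added about 3h40 before a 20 min TNFalpha stimulation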;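 as to inhibition: signal is the nuclear over cytoplasmic p65 intensity ratio per well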); conditions: HUVEC TNFa-induced p65 nuclear translocation; cell count: measured here: nuclei count (cytotoxicity indicator), at 2.08 µM; inhibition: at 2 µM, stronger effect = higher value, 0% TNFa-plus-vehicle, 100% no-TNFa wells
[2] = inhibitors of E-selectin induction by TNFa, primary screen, imaging, HUVEC, immunofluorescence, MLSMR starter and 10KST1 sets (AID 487;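 active = visually confirmed hit in the image check and inhibition above 20%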;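 as to inhibition: signal is fraction of cell area covered by stained E-selectin grains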;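 as to nuclei count: 100% = median nuclei count of all wells on the same plate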); conditions: HUVEC TNFalpha-induced E-selectin immunofluorescence imaging, at 2 µM; inhibition: stronger effect = higher value; nuclei count: measured here: cell number, toxicity
[3] = DUSP6 inhibitors restoring Erk phosphorylation by chemical complementation, primary imaging in DUSP6-transfected HeLa (AID 609;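 active = compounds giving at least 50% inhibition in the cell-based MKP-3 phosphatase rescue imaging test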;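 as to inhibition: phospho-Erk level distribution per well compared with pooled transfected vehicle control wells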); conditions: HeLa MKP-3 transfected, phospho-Erk imaging KS statistic, at 10 µM, cells stimulated with TPA for 15 min
[4] = biological target: Dual specificity protein phosphatase 6 (Homo sapiens) (UniProt Q16828); test: as above; conditions: HeLa MKP-3 transfected, phospho-Erk imaging KS statistic; at 10 µM; stronger effect = higher value; cells stimulated with TPA for 15 min
Dual specificity protein phosphatase 6 (Homo sapiens), sequence (Q16828 whole entry, looked up): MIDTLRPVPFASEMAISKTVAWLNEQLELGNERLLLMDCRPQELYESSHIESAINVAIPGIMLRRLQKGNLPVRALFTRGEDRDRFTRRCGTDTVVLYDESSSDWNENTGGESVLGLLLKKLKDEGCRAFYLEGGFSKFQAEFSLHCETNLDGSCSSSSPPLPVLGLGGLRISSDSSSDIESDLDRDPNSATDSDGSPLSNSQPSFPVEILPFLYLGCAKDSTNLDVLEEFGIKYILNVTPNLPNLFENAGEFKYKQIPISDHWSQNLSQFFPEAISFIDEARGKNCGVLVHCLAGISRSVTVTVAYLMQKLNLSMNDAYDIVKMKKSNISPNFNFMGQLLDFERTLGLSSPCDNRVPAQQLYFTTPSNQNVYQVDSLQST

[5] = biological target: Voltage-gated potassium channel subunit beta-2 (Rattus norvegicus) (UniProt P62483); test: KvBeta enzyme negative modulators, primary screen, biochemical, NADPH fluorescence (AID 622;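 active = fluorescence slope higher than the sample average by over 3 SD, cut at about -0.22 in these data, passing the limit was not always enough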;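 also: slope of raw intensity against log time taken from 70 to 1610 s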); conditions: recombinant KvBeta, 4-cyanobenzaldehyde reduction, at 10 µM, stronger effect = higher value
Voltage-gated potassium channel subunit beta-2 (Rattus norvegicus), sequence (P62483 whole entry, looked up): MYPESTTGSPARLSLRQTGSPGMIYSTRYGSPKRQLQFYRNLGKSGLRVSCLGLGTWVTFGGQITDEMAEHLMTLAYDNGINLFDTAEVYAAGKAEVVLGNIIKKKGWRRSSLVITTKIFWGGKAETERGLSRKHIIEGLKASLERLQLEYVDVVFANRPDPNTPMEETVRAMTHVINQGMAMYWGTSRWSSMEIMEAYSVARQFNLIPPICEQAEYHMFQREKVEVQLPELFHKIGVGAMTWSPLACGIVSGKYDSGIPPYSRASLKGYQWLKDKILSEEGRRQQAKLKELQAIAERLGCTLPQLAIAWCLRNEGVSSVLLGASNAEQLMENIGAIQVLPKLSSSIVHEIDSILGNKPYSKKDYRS

[6] = biological target: Voltage-gated potassium channel subunit beta-2 (Rattus norvegicus) (UniProt P62483); test: KvBeta positive modulators, primary screen, biochemical, NADPH fluorescence (AID 623;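 active = NADPH fluorescence slope more negative than the mean of all samples by about 3 SD, 99.7% confidence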;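 also: fluorescence intensity change per second fitted from 20 to 320 s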); conditions: Recombinant KvBeta, NADPH fluorescence decrease slope, 10 min; at 10 µM; stronger effect = lower value
[7] = biological target: Muscarinic acetylcholine receptor M4 (Homo sapiens) (UniProt P08173); test: compounds altering M4/GIRK thallium flux, either direction, primary screen, M4 allosteric agonist project, cell-based, HEK293 M4/GIRK, BTC-AM (AID 625;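 active = fluorescence slope after compound addition differing from the mean of all tested samples at 99.7% confidence, mostly higher but some lower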;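 also: thallium influx through GIRK channels coupled to M4 in HEK293 cells with BTC-AM dye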); conditions: at 10 µM, actives lie on both sides
Muscarinic acetylcholine receptor M4 (Homo sapiens), sequence (P08173 whole entry, looked up): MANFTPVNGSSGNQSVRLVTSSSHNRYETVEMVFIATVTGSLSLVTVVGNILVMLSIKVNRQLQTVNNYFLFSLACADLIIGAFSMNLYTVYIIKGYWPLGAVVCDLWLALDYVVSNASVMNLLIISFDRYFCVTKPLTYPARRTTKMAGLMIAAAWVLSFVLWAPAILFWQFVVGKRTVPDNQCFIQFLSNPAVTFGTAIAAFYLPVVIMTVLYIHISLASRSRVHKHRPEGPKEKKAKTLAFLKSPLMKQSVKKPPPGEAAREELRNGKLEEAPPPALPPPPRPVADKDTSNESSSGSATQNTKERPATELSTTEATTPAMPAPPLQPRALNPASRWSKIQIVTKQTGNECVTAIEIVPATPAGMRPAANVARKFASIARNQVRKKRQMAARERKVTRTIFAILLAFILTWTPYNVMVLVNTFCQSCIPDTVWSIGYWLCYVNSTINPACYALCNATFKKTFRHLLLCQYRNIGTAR
How it was run: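 Material – HEK293 cells with M4 receptor and GIRK channels · Buffer or medium – pH 7.3 thallium assay buffer · Doses – one dose, 10 µM final · Timing – cells overnight at 37 °C, BTC-AM loading 1 h, reads 2 min total · Measured by – kinetic fluorescence with BTC-AM dye · Controls – carbachol and DMSO controls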

[8] = inhibitors of larval lipid processing in zebrafish, primary screen, whole organism, PED6 fluorescence, gall bladder and intestine (AID 686); conditions: Zebrafish larvae PED6 lipid processing, fluorescence scoring; screened at 20 µM (by protocol);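 also: larvae 5 to 7 days old with five fish per well; signal comes from phospholipase A2 cleavage of quenched PED6 carried via bile; overnight exposure to compound and PED6 before scoring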
How it was run: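 system = live zebrafish larvae aged 5-7 days, whole organism | probe or stimulus = ingested quenched lipid PED6 at 100 nM | doses = 20 µM single dose | timing = overnight exposure | detection = fluorescence microscopy with visual scoring of gall bladder and intestine | read-out = visual per-well fluorescence inhibition score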

[9] = inhibitors of Chlamydomonas gravitaxis, primary screen, whole organism, Chlamydomonas reinhardtii, WT vs cilia-less mutant, absorbance, 96-well (AID 463189;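 active = inhibition at or above 50% relative to wild type and mutant plate controls; inactive = inhibition below 50%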;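 also: 0% = wild type cc124 cells in DMSO and 100% = ciliumless bld1 mutant cells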); conditions: OD600 absorbance, 2 days, at 10 µM, stronger effect = higher value
[10] = measured here: cell density z-score
[11] = measured here: nuclear c-Myc green intensity z-score
[12] = measured here: nuclear pErk red intensity z-score, stronger effect = higher value

Row | Structure (SMILES) | cell count [1] | inhibition [1] | inhibition [2] | nuclei count [2] | z-score [3, 10] | z-score [3, 11] | z-score [3, 12] | inhibition [4] | fluorescence slope [5] | NADPH fluorescence slope [6] | fluorescence slope [7] | outcome [8] | inhibition [9]
1 | O=C(O)CCc1nn2cc(-c3ccccc3)nc2[nH]c1=O | 580 | 3% (inactive) | -147% (inactive) | 170% | 0.555 | -0.659 | -0.476 | -7.93% (inactive) | -0.00517 (active) | 2.1e-06 (inactive) | 0.00553 (inactive) | inactive | -5.8% (inactive)
2 | CN=C(c1ccco1)n1c(=S)nc(-c2ccco2)n(C)c1=S | 339 | -5.2% (inactive) | -204% (inactive) | 126% | 0.329 | -0.895 | -0.461 | -2.59% (inactive) | -0.522 (inactive) | -0.000102 (inactive) | 0.00396 (inactive) | inactive | 28.5% (inactive)
3 | COc1ccccc1C1CC(c2ccc(Cl)cc2)Nc2nc(N)nn21 (stereo unspecified) | 404 | 0% (inactive) | -104% (inactive) | 146% | -0.136 | -0.282 | -0.582 | 11.9% (inactive) | -0.459 (inactive) | -0.000104 (inactive) | 0.00483 (inactive) | inactive | -3.22% (inactive)
4 | Cc1ccc(NC(=O)Cn2nc(C)c3ccccc3c2=O)cc1 | 576 | -1.6% (inactive) | -60.9% (inactive) | 134% | 1 | -0.268 | 1.91 | 9.07% (inactive) | -0.496 (inactive) | -0.000121 (inactive) | 0.00582 (inactive) | inactive | -6.33% (inactive)
5 | Cn1c(=O)[nH]c(=O)c2c1nc(Br)n2CCSc1ncccn1 | 643 | -7.6% (inactive) | -107% (inactive) | 179% | 0.65 | -0.91 | -0.622 | -2.59% (inactive) | -0.446 (inactive) | -4.5e-05 (inactive) | 0.00519 (inactive) | inactive | 13.2% (inactive)
6 | CC1(C)Cc2c(sc3ncn4nc(-c5ccco5)nc4c23)CO1 | 629 | 6.6% (inactive) | -31.6% (inactive) | 112% | -0.299 | 0.915 | -1.17 | -7.67% (inactive) | -0.432 (inactive) | -4.1e-05 (inactive) | 0.00512 (inactive) | inactive | 16.9% (inactive)
7 | Cc1ccc(N2C(=O)CC3(CC4C=CC3C4)C2=O)cc1 (stereo unspecified) | 637 | 6.2% (inactive) | -47.9% (inactive) | 115% | 1.62 | -0.359 | -0.765 | -2.09% (inactive) | -0.414 (inactive) | -3.6e-05 (inactive) | 0.00482 (inactive) | inactive | -4.98% (inactive)
8 | COc1cc2c(cc1OC)C1(CCCC1)C(N)=C2C#N | 374 | 2.5% (inactive) | 36.9% (inactive) | 104% | -0.0432 | -0.638 | 1.42 | 17.4% (inactive) | -0.437 (inactive) | -0.000121 (inactive) | 0.00412 (inactive) | inactive | 2.1% (inactive)
9 | C=CCn1c(-c2ccc(OC)c(OC)c2)n[nH]c1=S | 515 | -3.9% (inactive) | 9.4% (inactive) | 150% | 0.455 | -1.23 | -0.521 | 5.95% (inactive) | -0.338 (inactive) | -3.6e-05 (inactive) | 0.00705 (inactive) | inactive | 30.5% (inactive)
10 | COc1ccc(-n2ncc3c(NCCCn4ccnc4)ncnc32)cc1 | 614 | -4% (inactive) | 0.9% (inactive) | 170% | -0.682 | 1.35 | -0.266 | 3.42% (inactive) | -0.394 (inactive) | -5.9e-06 (inactive) | 0.00474 (inactive) | inactive | 1.19% (inactive)
11 | CCCC1C(c2ccc(OC)cc2)C(C#N)(C#N)C2(C#N)CC1(N)NC2=O (stereo unspecified) | 369 | -0.7% (inactive) | -28.9% (inactive) | 84.9% | -2.59 | 2.42 | -0.136 | -2.69% (inactive) | -0.495 (inactive) | 3.3e-05 (inactive) | 0.00515 (inactive) | inactive | -15.7% (inactive)
12 | COc1cccc(C2/C(=C(\O)c3ccc4c(c3)OCCO4)C(=O)C(=O)N2CCCN(C)C)c1OC (stereo unspecified) | 396 | 1.1% (inactive) | -21.2% (inactive) | 174% | 0.231 | -0.342 | 2 | -6.86% (inactive) | -0.452 (inactive) | -9.9e-05 (inactive) | 0.00452 (inactive) | inactive | 18.1% (inactive)
13 | Cc1cc(C)n(CC2CC(=O)N(c3cc(Cl)cc(Cl)c3)C2=O)n1 (stereo unspecified) | 656 | 50.4% (active) | -80.7% (inactive) | 103% | -0.905 | 0.888 | -1.76 | -9.53% (inactive) | -0.548 (inactive) | -7.9e-05 (inactive) | 0.00628 (inactive) | inactive | 10.7% (inactive)
14 | CCCCSc1nnc2n(CCc3ccccc3)c(=O)c3c4c(sc3n12)COC(C)(C)C4 | 533 | -4.4% (inactive) | -25.9% (inactive) | 170% | 1.42 | -1.24 | 0.334 | 11.9% (inactive) | -0.334 (inactive) | -6.5e-06 (inactive) | 0.00807 (inactive) | inactive | 129% (active)
15 | CC1(C)Cc2c(C#N)c(N3CCOCC3)nc(Cc3ccccc3)c2CO1 | 582 | -0.5% (inactive) | -122% (inactive) | 132% | -0.332 | -0.948 | -0.693 | -3.95% (inactive) | -0.445 (inactive) | -5.6e-05 (inactive) | 0.00448 (inactive) | inactive | 17.6% (inactive)
16 | CCc1nc(N2CCCC2)c(C#N)c2c1CCCC2 | 422 | 2.1% (inactive) | -71.3% (inactive) | 118% | -1.3 | 0.104 | 0.215 | -6.59% (inactive) | -0.506 (inactive) | 3e-05 (inactive) | 0.00476 (inactive) | inactive | -11.4% (inactive)
17 | CC1(C)CC(=O)C2=C(C1)OC(N)=C(C#N)C2C1C=CCCC1 (stereo unspecified) | 725 | -1.5% (inactive) | -74.9% (inactive) | 173% | -0.465 | 0.0637 | 1.38 | 7.83% (inactive) | -0.43 (inactive) | -5.1e-05 (inactive) | 0.00473 (inactive) | inactive | 9.73% (inactive)
18 | COc1ccc(/C(O)=C2/C(=O)C(=O)N(CCN3CCOCC3)C2c2cccnc2)cc1OC (stereo unspecified) | 364 | -4.2% (inactive) | -126% (inactive) | 151% | -0.575 | 1.61 | -0.594 | 11.9% (inactive) | -0.486 (inactive) | -4.1e-05 (inactive) | 0.00405 (inactive) | inactive | -1.91% (inactive)
19 | CCOc1ccc2nc(NC(NC(=O)CC)(C(=O)OC)C(F)(F)F)sc2c1 (stereo unspecified) | 362 | -7% (inactive) | -214% (inactive) | 195% | -0.714 | 0.587 | 0.266 | 3.42% (inactive) | -0.424 (inactive) | -8.8e-05 (inactive) | 0.00487 (inactive) | inactive | -2.07% (inactive)
20 | C[n+]1cccc(CNC(=O)/C=N/O)c1 | 621 | -2.4% (inactive) | -126% (inactive) | 158% | -2.05 | 3.02 | 0.751 | 6.04% (inactive) | -0.47 (inactive) | -3e-05 (inactive) | 0.00464 (inactive) | inactive | -6.73% (inactive)
21 | Cc1nc(N2CCN(C(=O)c3ccc(Cl)cc3)CC2)c(C#N)c2c1COC(C)(C)C2 | 522 | 8.1% (inactive) | 7% (inactive) | 95.8% | -0.225 | -0.286 | 0.404 | 1.98% (inactive) | -0.335 (inactive) | -2.3e-05 (inactive) | 0.00518 (inactive) | inactive | 129% (active)
22 | CCOc1ccc(C2CC(c3ccccc3)Nc3nc(N)nn32)cc1 (stereo unspecified) | 364 | -2.2% (inactive) | -80.6% (inactive) | 144% | 1.38 | -1.02 | 0.957 | 11.9% (inactive) | -0.467 (inactive) | -0.000102 (inactive) | 0.00481 (inactive) | inactive | -15.5% (inactive)
23 | N#Cc1c(N)nc(SCC(=O)NCc2ccc3c(c2)OCO3)c(C#N)c1-c1cccs1 | 577 | -0.3% (inactive) | 53.2% (inactive) | 115% | 0.98 | 1.31 | -0.212 | 6.04% (inactive) | -0.493 (inactive) | -6.7e-05 (inactive) | 0.00636 (inactive) | inactive | -14% (inactive)
24 | CCO/C(C)=N/n1c2nc3ccccc3nc2c2c(=O)n(Cc3ccccc3Cl)c(C)nc21 | 649 | -3.5% (inactive) | -201% (inactive) | 159% | -0.0584 | -0.543 | -0.0329 | 9.37% (inactive) | -0.455 (inactive) | -3.5e-05 (inactive) | 0.00359 (inactive) | inactive | 12.7% (inactive)
25 | CCN(CC)CCN1C(=O)C(O)=C(C(=O)c2cc3ccccc3o2)C1c1cccnc1 (stereo unspecified) | 423 | -6.8% (inactive) | 14.8% (inactive) | 163% | -0.472 | -0.722 | -0.061 | 3.56% (inactive) | -0.431 (inactive) | -0.000135 (inactive) | 0.00445 (inactive) | inactive | -8.96% (inactive)
26 | COc1ccc(-c2nc3c(Br)c(N)c(Br)cc3o2)cc1 | 497 | -7.6% (inactive) | -77.2% (inactive) | 140% | 0.844 | -1.44 | 0.173 | -1.98% (inactive) | -0.404 (inactive) | -2.1e-05 (inactive) | 0.0064 (inactive) | inactive | 14.6% (inactive)
27 | Cc1nc(NCCO)c(C#N)c2c1COC(C)(C)C2 | 538 | -2.6% (inactive) | -147% (inactive) | 132% | -0.0329 | 1.94 | -1.24 | 15.4% (inactive) | -0.464 (inactive) | -3.6e-05 (inactive) | 0.0044 (inactive) | inactive | 5.51% (inactive)
